# Values joined by “and” are separate entries in the source; they are usually repeats but may differ in a detail not shown here. Identical values can stand only once. “Also recorded” adds a separate entry of the source.
# T1: KIF2C Nt (KIF2C1-79) (Homo sapiens, UniProt Q99661)
# T1 sequence (Q99661 1-79): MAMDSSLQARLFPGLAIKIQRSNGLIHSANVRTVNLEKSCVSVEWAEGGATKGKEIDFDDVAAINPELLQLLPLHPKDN
# T2: BRCA2_(48-218) phosphorylated by PLK1 (human, UniProt P51587 48-218, phosphoserine 193, phosphothreonine 207; 15N-labelled)
# T2 sequence (looked up): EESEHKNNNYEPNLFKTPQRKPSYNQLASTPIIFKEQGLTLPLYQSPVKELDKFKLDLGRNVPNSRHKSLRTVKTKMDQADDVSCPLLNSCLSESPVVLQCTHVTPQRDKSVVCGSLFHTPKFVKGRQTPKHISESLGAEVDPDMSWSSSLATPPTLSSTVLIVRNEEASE
# B1: KIF2C N-terminal domain, KIF2C_(1-79) (domain or fragment, human, UniProt Q99661 1-79, looked up)
# chain: T1 sequence (Q99661 1-79)
# modifications: 15N-labelled where it is the observed protein in NMR
# What was measured:
# [1] = test system: proteins in the vicinity of TurboID-Opto-KIF2C condensates, Flp-In T-Rex 293 cells; assay type: cell-based; conditions: light OFF and ON conditions
# Procedure, shortened: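 Flp-In T-REx 293 cells stably carrying TurboID-Opto-KIF2C, nocodazole-arrested, at 75% confluence, induced with 6 ng/ml doxycycline for 16 h. Biotin added while cells received 15 min of blue-light cycles (4 s light/30 s dark), or kept dark. Lysates sonicated and cleared; 1 mg protein bound to streptavidin-agarose 3 h at 4°C, stringently washed, boiled in Laemmli buffer. Detection by HRP immunoblot with ECL.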
# [2] = test system: Opto-KIF2C condensates in Flp-In T-REx 293 cells; assay type: cell-based
# Procedure, shortened: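 Opto-KIF2C expression induced with 1 μg/ml doxycycline for 16 h in cells plated at ~70% confluency in DMEM. Mitotic arrest used 100 ng/ml nocodazole for 16 h. Condensation induced under 488 nm LEDs at 10 mW/cm2, with 5 min of 4 s light/10 s dark cycles. Cells fixed in 4% PFA 15 min, permeabilized in 0.2% Triton 10 min, blocked in 3% BSA; primary and secondary antibodies 1 h RT each.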
# [3] = test system: Opto-KIF2C condensates in Flp-In T-REx 293 cells; test: Opto-KIF2C foci formation; assay type: cell-based; conditions: mitotic cells; for number of optogenetic KIF2C condensates formed upon blue light exposure: light ON
# [4] = test system: Opto-KIF2C foci in Flp-In T-REx 293 cells; test: SIM measurement of Opto-KIF2C foci area; assay type: cell-based; conditions: mitotic cells, 5 min 488 nm light, about 0.1 μm^2 without nocodazole
# [5] = molecular target: KIF2C N-terminal domain, KIF2C_(1-79) (human) (UniProt Q99661); test: ITC
# [6] = molecular target: KIF2A N-terminal domain, KIF2A_(1-77) (human) (UniProt O00139); test: ITC
# KIF2A Nt (KIF2A1-77) = KIF2A Nt (KIF2A1-77) (Homo sapiens, UniProt O00139); assay type: binding; conditions: 15N-labeled KIF2A1-77, molar ratios 1:0 to 1:2, DPBS pH 7.0, 10°C
# KIF2C Nt (KIF2C1-79) = molecular target: T1, KIF2C Nt (KIF2C1-79); assay type: binding; conditions: 15N-labeled KIF2C1-79, molar ratios 1:0 to 1:2, DPBS pH 7.0, 10°C
# [7] = molecular target: T2, BRCA2_(48-218) phosphorylated by PLK1; test: NMR titration
# Chain of KIF2A N-terminal domain, KIF2A_(1-77) (human) (O00139 1-77): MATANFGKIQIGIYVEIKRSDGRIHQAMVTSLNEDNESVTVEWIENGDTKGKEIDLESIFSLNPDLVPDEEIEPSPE
# Chain of KIF2A Nt (KIF2A1-77) (O00139 1-77): as above
molecule,measurement,setting,value
COc1cc2c(Nc3ccc(NC(=O)c4ccccc4)cc3)ncnc2cc1OCCCN1CCOCC1 [ZM447439],abundance of PLK1 in the vicinity of KIF2C condensates,[1],less abundant
same,"BRCA2-pT207 in KIF2C condensates (immunofluorescence, co-localization)",[2]; Flp-In T-Rex 293 cells,could not detect; also recorded: abolished
same,PLK1 and PLK1-pT210 within Opto-KIF2C condensates (immunofluorescence),"[2]; mitotic cells, absence or presence of nocodazole",unable to detect
same,formation of KIF2C condensates formed without light,[3]; light OFF,completely abolished
same,number of optogenetic KIF2C condensates formed upon blue light exposure,[3]; Noc (+),did not change
same,number of optogenetic KIF2C condensates formed upon blue light exposure,[3]; Noc (-),mildly decreased
COC(=O)Nc1nc2ccc(C(=O)c3cccs3)cc2[nH]1 [nocodazole],area of the Opto-KIF2C condensates,[4],about 0.15 μm^2
BRCA2_(194-214(pT207)) peptide (from UniProt P51587 194-214),Kd,[5],480 nM and 1300 nM
same,dH,[5],-19.1 kcal/mol and -12.1 kcal/mol
same,Kd,[6],600 nM
same,dH,[6],-15.7 kcal/mol and -18.1 kcal/mol
"BRCA2_194-214: non-phosphorylated synthetic BRCA2 peptide, residues 194-214 (WSSSLATPPTLSSTVLIVRNE)",binding to KIF2A Nt by NMR chemical shift analysis,KIF2A Nt (KIF2A1-77),did not detect any binding
same,binding to KIF2C Nt by NMR chemical shift analysis,KIF2C Nt (KIF2C1-79),did not detect any binding
B1,binding result,[7],binds

# From publication PMC12153341 (Nucleic Acids Research, 2025)
